Source: ChEMBL document CHEMBL1153478, “Discovery of imidazo[1,2-a]pyridines as potent MCH1R antagonists” (Bioorg Med Chem Lett, 2009)

Key:
[1] = molecular target: T1, Melanin-concentrating hormone receptor 1 (Homo sapiens, UniProt Q99705); assay: Antagonist activity at human MCH1 receptor expressed in CHO cells assessed as inhibition of MCH-induced intracellular calcium level by FLIPR assay; type: functional, cell-based
[2] = molecular target: T1, Melanin-concentrating hormone receptor 1; assay: Displacement of [125I]MCH from human MCH1 receptor
How it was run: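 Competition binding on membranes from CHO cells expressing human MCH1R, with [125I]-MCH as radioligand displaced by test compounds; IC50 reported as the mean of 2 experiments.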

Brain = assay: Drug level in Sprague-Dawley rat brain at 10 mg/kg, po after 2 hrs; type: ADME, organism-based; design: dose 10 mg/kg, route oral; conditions: in vivo
How it was run: (§1)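 Single oral dose of 10 mg/kg given to SD rats. Plasma (µM) and brain (nmol/g) levels were measured 2 h after dosing. Values are means of 3 experiments.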

[3] = Plasma concentration in Sprague-Dawley rat at 10 mg/kg, po after 2 hrs; type: ADME, organism-based; design: dose 10 mg/kg, route oral; how it was run: as §1

T1 sequence (Q99705 whole entry): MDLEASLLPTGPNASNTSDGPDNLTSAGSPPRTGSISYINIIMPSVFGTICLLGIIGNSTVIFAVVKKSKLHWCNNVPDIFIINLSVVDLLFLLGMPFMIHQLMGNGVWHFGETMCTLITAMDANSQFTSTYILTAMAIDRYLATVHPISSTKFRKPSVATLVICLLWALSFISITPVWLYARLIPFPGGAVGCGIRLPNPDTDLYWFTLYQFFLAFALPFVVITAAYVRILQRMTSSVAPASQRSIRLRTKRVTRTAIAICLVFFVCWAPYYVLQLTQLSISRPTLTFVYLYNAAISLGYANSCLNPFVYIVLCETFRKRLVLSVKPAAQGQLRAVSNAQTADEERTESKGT

IC50 [1] [nM]	IC50 [2] [nM]	Drug uptake (Brain) [nmol/g]	concentration at 2 h [3] [µM]	Compound
100	2.2			Cc1c(C2CC2)nc2ccc(NC(=O)c3ccc(-c4ccc(Cl)cn4)cc3)cn12
	11			O=C(Nc1ccc2nc(C3CC3)c(CO)n2c1)c1ccc(-c2ccc(C(F)(F)F)cc2)cc1
	8.2			O=C(Nc1ccc2nc(C3CC3)cn2c1)c1ccc(-c2ccc(C(F)(F)F)cn2)cc1
	7.1			CC(C)(C)c1cn2cc(NC(=O)c3ccc(-c4ccc(C(F)(F)F)cc4)cc3)ccc2n1
	300			O=C(Nc1ccc2nccn2c1)c1ccc(-c2ccc(C(F)(F)F)cc2)cc1
	320			CC(=O)c1c(C2CC2)nc2ccc(NC(=O)c3ccc(-c4ccc(C(F)(F)F)cc4)cc3)cn12
90	5.4			Cc1c(C2CC2)nc2ccc(NC(=O)c3ccc(-c4ccc(F)cn4)cc3)cn12
	20			CCc1c(C2CC2)nc2ccc(NC(=O)c3ccc(-c4ccc(C(F)(F)F)cc4)cc3)cn12
	83			CN(C)Cc1cn2cc(NC(=O)c3ccc(-c4ccc(C(F)(F)F)cc4)cc3)ccc2n1
85	4.8			Cc1ccc(-c2ccc(C(=O)Nc3ccc4nc(C5CC5)c(C)n4c3)cc2)nc1
122	6			COc1ccc(-c2ccc(C(=O)Nc3ccc4nc(C5CC5)c(C)n4c3)cc2)nc1
	330			CC(O)c1c(C2CC2)nc2ccc(NC(=O)c3ccc(-c4ccc(C(F)(F)F)cc4)cc3)cn12 (stereo not given)
	17			CC(C)(O)c1cn2cc(NC(=O)c3ccc(-c4ccc(C(F)(F)F)cc4)cc3)ccc2n1
94	48			Cc1c(C2CC2)nc2ccc(NC(=O)c3ccc(-c4ccc(S(C)(=O)=O)cn4)cc3)cn12
109	4			Cc1c(C2CC2)nc2ccc(NC(=O)c3ccc(-c4ccc(C(F)(F)F)nc4)cc3)cn12
	30			CC(O)c1cn2cc(NC(=O)c3ccc(-c4ccc(C(F)(F)F)cc4)cc3)ccc2n1 (stereo not given)
70	2.5			Cc1c(C2CC2)nc2ccc(NC(=O)c3cnc(-c4ccc(F)cc4)cn3)cn12
164	102			Cc1c(C2CC2)nc2ccc(NC(=O)c3ncc(-c4ccc(F)nc4)cn3)cn12

IC50 [1] [nM]	IC50 [2] [nM]	Drug uptake (Brain) [nmol/g]	concentration at 2 h [3] [µM]	Compound
	260			O=C(Nc1ccc2nc(C3CC3)c(C3CC3)n2c1)c1ccc(-c2ccc(C(F)(F)F)cc2)cc1
1000	3.5	1.6	1.4	Cc1c(C2CC2)nc2ccc(NC(=O)c3ccc(-c4ccc(C(F)(F)F)cn4)cc3)cn12
26				Cc1c(C2CC2)nc2ccc(NC(=O)c3ccc(-c4ccccn4)cc3)cn12
	4.8			Cc1c(C2CC2)nc2ccc(NC(=O)c3ccc(-c4ccc(C(F)(F)F)cc4)cc3)cn12
	4.6			Cc1cn2cc(NC(=O)c3ccc(-c4ccc(C(F)(F)F)cc4)cc3)ccc2n1
	5.6			O=C(Nc1ccc2nc(C3CC3)cn2c1)c1ccc(-c2ccc(C(F)(F)F)cc2)cc1
	160			Cc1c(C2CC2)nc2ccc(NC(=O)c3ccc(-c4cnc(C(F)(F)F)nc4)cc3)cn12
	11			CCCc1cn2cc(NC(=O)c3ccc(-c4ccc(C(F)(F)F)cc4)cc3)ccc2n1
29	6.8			Cc1c(C2CC2)nc2ccc(NC(=O)c3ncc(-c4ccc(F)cc4)cn3)cn12
	35			CC(=O)N(C)Cc1cn2cc(NC(=O)c3ccc(-c4ccc(C(F)(F)F)cc4)cc3)ccc2n1
20	4.4	2.5	5	Cc1c(C2CC2)nc2ccc(NC(=O)c3ccc(-c4ccc(F)nc4)cc3)cn12
	130			O=C(Nc1ccc2nc(CO)cn2c1)c1ccc(-c2ccc(C(F)(F)F)cc2)cc1
94	4			Cc1c(C2CC2)nc2ccc(NC(=O)c3ccc(-c4ccc(F)cc4)nc3)cn12
59				Cc1c(C2CC2)nc2ccc(NC(=O)c3ccc(-c4ccc(F)cc4)cn3)cn12
217	61			Cc1c(C2CC2)nc2ccc(NC(=O)c3ccc(-c4ccc(F)nc4)nc3)cn12
	140			O=C(Nc1ccc2nc(C3CC3)cn2c1)c1ccc(-c2ccccn2)cc1
	5.4			CC(C)c1cn2cc(NC(=O)c3ccc(-c4ccc(C(F)(F)F)cc4)cc3)ccc2n1
121	44			Cc1c(C2CC2)nc2ccc(NC(=O)c3ccc(-c4ccc(F)nc4)cn3)cn12

Compound	IC50 [1] [nM]	IC50 [2] [nM]	Drug uptake (Brain) [nmol/g]	concentration at 2 h [3] [µM]
CCOC(=O)c1cn2cc(NC(=O)c3ccc(-c4ccc(C(F)(F)F)cc4)cc3)ccc2n1		> 1000		
